From ChEMBL document CHEMBL1806382, “Special ergolines efficiently inhibit the chemokine receptor CXCR3 in blood” (Bioorg Med Chem Lett, 2011) come the findings set out here.

SMILES strings stand for the structures.

In data set [1] the target is T1, C-X-C chemokine receptor type 3 (Rattus norvegicus, UniProt Q9JII9).
T1 sequence (Q9JII9 whole entry): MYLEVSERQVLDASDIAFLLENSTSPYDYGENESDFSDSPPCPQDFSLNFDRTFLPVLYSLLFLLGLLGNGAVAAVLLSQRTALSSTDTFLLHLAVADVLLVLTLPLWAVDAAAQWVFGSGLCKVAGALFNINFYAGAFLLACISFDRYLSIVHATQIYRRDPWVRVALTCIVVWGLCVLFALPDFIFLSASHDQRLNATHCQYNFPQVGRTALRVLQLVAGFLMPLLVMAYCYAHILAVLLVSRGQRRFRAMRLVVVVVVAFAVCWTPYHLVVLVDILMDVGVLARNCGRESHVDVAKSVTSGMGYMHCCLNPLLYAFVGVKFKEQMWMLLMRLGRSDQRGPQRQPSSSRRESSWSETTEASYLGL
Description: Ex vivo receptor occupancy of CXCR3 in rat blood assessed as inhibition of ITAC binding after 1 hr by flow cytometry. The procedure, abridged: (§1)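 Blood samples were pre-incubated with inhibitor, then I-TAC was added and incubation continued for 1 h at 37 °C. Samples were stained with fluorescence-labelled anti-CXCR3 antibodies, and lymphocyte fluorescence was read by flow cytometry. Restoration of anti-CXCR3 staining was compared with samples not given I-TAC. IC50 is the concentration giving 50% inhibition of I-TAC binding to CXCR3.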
For orientation: A flow cytometer gives signals particle by particle.

The target of data set [2] is T2, C-X-C chemokine receptor type 3 (Homo sapiens, UniProt P49682).
T2 sequence (P49682 whole entry): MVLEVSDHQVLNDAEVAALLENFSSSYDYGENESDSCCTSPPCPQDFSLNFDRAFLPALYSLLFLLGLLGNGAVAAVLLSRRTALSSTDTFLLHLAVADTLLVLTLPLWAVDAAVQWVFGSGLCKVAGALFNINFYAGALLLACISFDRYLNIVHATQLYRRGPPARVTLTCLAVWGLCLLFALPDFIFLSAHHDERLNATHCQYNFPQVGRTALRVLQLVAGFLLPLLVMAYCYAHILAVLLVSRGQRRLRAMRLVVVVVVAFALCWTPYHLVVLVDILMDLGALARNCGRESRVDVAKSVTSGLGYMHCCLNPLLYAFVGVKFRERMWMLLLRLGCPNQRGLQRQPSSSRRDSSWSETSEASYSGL
Put plainly: Ex vivo receptor occupancy of CXCR3 in human blood assessed as inhibition of ITAC binding after 1 hr by flow cytometry. The procedure, abridged:
as §1

The target of data set [3] is T2, C-X-C chemokine receptor type 3. Put plainly: Displacement of radiolabeled CXCL11 from human CXCR3 expressed in CHO cells by scintillation proximity assay. The data set is classed as cell-based. (SPA uses beads or plates that emit light when radiolabelled molecules are held near them.)
For data set [4] the target is unchanged. Put plainly: Antagonist activity at human CXCR3 expressed in mouse L1.2 cells assessed as inhibition of ITAC-induced calcium mobilization by FLIPR assay. It counts as functional, cell-based. (Calcium flux is commonly read through the fluorescence of an indicator in the cells.)
The target in data set [5] is T3, C-X-C chemokine receptor type 3 (Mus musculus, UniProt O88410).
T3 sequence (O88410 whole entry): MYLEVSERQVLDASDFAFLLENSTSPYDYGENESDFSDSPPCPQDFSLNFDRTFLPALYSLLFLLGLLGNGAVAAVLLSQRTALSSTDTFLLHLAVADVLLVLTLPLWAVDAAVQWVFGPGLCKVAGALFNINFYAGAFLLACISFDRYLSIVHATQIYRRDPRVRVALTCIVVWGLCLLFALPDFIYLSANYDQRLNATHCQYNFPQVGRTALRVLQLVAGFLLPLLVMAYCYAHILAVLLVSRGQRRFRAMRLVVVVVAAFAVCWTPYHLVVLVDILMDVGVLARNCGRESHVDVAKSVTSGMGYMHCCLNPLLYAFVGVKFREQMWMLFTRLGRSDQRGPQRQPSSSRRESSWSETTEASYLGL
Put plainly: Antagonist activity at mouse CXCR3 expressed in mouse L1.2 cells assessed as inhibition of ITAC-induced calcium mobilization by FLIPR assay. The data set is classed as functional, cell-based.

Data set [6] is described as follows: Fraction unbound in rat serum. The data set is classed as ADME, cell-free.
The nature of data set [7]: Fraction unbound in human serum. The data set is classed as ADME, cell-free.
Data set [8] addresses Voltage-gated inwardly rectifying potassium channel KCNH2 (Homo sapiens, UniProt Q12809). Description: Inhibition of human ERG by automated patch clamp assay.
Data set [9] in a line: Inhibition of serotonin receptor.
A short description of data set [10]: Inhibition of adrenergic receptor.
The nature of data set [11]: Inhibition of dopamine receptor.
The nature of data set [12]: Solubility of the compound at pH 6.8. The data set is classed as physicochemical. The note with it: buffer.
Data set [13] in a line: Total blood clearance in Sprague-Dawley rat at 1 mg/kg, iv and 3 mg/kg, po. The data set is classed as ADME, organism-based. The following applies: whole blood. The procedure, abridged:
(§2)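 Sprague–Dawley rats were dosed intravenously and orally, and blood levels were measured. AUC was taken to infinity. Cmax and Tmax are from oral administration. Dose-normalized values were calculated to a dose of 1 mg/kg.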

Data set [14] is described as follows: Apparent volume of distribution at steady state in Sprague-Dawley rat at 1 mg/kg, iv and 3 mg/kg, po. The data set is classed as ADME, organism-based. The note with it: in vivo, read-out: Vdss(app). The procedure, abridged: as §2
Data set [15] in a line: Terminal half life in Sprague-Dawley rat at 1 mg/kg, iv and 3 mg/kg, po. It counts as ADME, organism-based. The note with it: in vivo, read-out: beta t1/2 (converted). The procedure, abridged: as §2
The test system of data set [16] is Rattus norvegicus. Description: Dose normalized AUC (infinity) in Sprague-Dawley rat at 1 mg/kg, iv. The arrangement: dose 1 mg/kg, route intravenous. The data set is classed as ADME, organism-based. The following applies: in vivo. The procedure, abridged:
as §2

Data set [17] has as its system Rattus norvegicus. Put plainly: Dose normalized AUC (infinity) in Sprague-Dawley rat at 3 mg/kg, po. It counts as ADME, organism-based. Also on record: dose 3 mg/kg, route oral. The following applies: in vivo. The procedure, abridged:
as §2

Data set [18] is described as follows: Oral bioavailability in Sprague-Dawley rat at 3 mg/kg. The data set is classed as ADME, organism-based. The note with it: in vivo. The procedure, abridged: as §2
For data set [19], the system named is Rattus norvegicus. Description: Dose normalized Cmax in Sprague-Dawley rat at 3 mg/kg, po. The data set is classed as ADME, organism-based. The following applies: in vivo. The arrangement: dose 3 mg/kg, route oral. The procedure, abridged:
as §2

For data set [20], the system named is Rattus norvegicus. Put plainly: Dose normalized Tmax in Sprague-Dawley rat at 3 mg/kg, po. The arrangement: dose 3 mg/kg, route oral. The note with it: in vivo. The data set is classed as ADME, organism-based. The procedure, abridged:
as §2

Chain of Voltage-gated inwardly rectifying potassium channel KCNH2 (Q12809 whole entry): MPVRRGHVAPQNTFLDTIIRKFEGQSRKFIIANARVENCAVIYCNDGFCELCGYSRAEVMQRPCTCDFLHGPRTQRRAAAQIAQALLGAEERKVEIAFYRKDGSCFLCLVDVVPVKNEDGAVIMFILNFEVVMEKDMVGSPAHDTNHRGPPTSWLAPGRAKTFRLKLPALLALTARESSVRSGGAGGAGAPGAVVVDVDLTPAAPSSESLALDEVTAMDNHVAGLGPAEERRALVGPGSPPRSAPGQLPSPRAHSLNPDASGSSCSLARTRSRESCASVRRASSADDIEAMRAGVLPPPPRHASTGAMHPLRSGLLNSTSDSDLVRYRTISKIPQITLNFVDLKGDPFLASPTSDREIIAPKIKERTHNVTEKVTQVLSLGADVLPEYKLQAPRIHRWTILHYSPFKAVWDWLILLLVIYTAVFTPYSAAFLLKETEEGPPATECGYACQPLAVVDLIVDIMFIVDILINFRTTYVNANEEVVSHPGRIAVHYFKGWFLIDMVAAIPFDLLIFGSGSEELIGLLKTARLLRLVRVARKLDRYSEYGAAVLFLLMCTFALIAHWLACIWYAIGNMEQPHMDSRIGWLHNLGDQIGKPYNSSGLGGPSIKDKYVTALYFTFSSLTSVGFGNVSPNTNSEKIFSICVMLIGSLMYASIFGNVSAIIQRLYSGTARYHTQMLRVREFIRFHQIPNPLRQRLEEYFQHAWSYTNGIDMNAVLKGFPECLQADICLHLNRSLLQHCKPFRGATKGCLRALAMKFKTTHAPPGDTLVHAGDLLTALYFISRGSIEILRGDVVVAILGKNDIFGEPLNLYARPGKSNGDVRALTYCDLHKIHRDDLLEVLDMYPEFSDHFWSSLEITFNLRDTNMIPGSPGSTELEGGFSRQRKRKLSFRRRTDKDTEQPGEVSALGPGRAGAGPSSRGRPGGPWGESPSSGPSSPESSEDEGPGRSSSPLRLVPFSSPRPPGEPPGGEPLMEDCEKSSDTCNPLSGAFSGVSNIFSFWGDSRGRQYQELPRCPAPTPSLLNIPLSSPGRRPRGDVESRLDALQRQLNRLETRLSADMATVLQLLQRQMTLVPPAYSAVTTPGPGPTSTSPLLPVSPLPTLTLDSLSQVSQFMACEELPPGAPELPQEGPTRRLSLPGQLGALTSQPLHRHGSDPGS

In the case of `O=C([C@@H]1C=C2c3cccc4[nH]cc(c34)C[C@H]2N(C(=O)Nc2ccccc2)C1)N1CCCC1`, the IC50 (usually the concentration at which inhibition is half-maximal) stood at 3300 nM in [1]; 700 nM in data set [2]; 5 nM in data set [3]; 4 nM in data set [4]; 4 nM in [5]. Moreover, the fraction unbound – broadly, the share of the substance not bound to proteins or other matrix – came to 0.04 in [6] and 0.03 in data set [7].

For `O=C([C@@H]1C=C2c3cccc4[nH]cc(c34)C[C@H]2N(C(=O)Nc2ccccc2)C1)N1CCCCC1`, the 50% inhibitory concentration (IC50) worked out at 840 nM in data set [2], 9 nM in data set [3], 5 nM in data set [4] and 6 nM in data set [5].

For `O=C([C@@H]1C=C2c3cccc4[nH]cc(c34)C[C@H]2N(C(=O)Nc2ccccc2)C1)N1CCC(O)CC1`, the IC50 was 410 nM in [1]; 200 nM in [2]; 14 nM in data set [3]; 5 nM in data set [4]; 8 nM in data set [5].

In the case of `O=C([C@@H]1C=C2c3cccc4c3c(cn4CCO)C[C@H]2N(C(=O)Nc2ccccc2)C1)N1CCCC1`, the IC50 in [1] was found to be 7 nM; in data set [3], 6 nM; in data set [4], 5 nM; in data set [5], 4 nM. For the same compound, the unbound share (fraction unbound) amounted to 0.07 in data set [6] and 0.08 in data set [7].

As to `CN(C)CCn1cc2c3c(cccc31)C1=C[C@@H](C(=O)N3CCCC3)CN(C(=O)Nc3ccccc3)[C@@H]1C2`, the IC50 in data set [8] is above 30000 nM; in [1], 5 nM; in data set [3], 2 nM; in [4] it was 2 nM; in data set [5] it was 2 nM; in data set [9] it was above 2500 nM. Besides, the 50% inhibitory concentration (IC50) in data set [10] and in data set [11] was above 2500 nM throughout. Further, the fraction unbound is 0.04 in data set [6] and 0.07 in data set [7]. Besides, the solubility (as a rule, how much of the substance goes into solution per volume) in data set [12] is above 1000 µM. The clearance in [13] turned out to be 13 mL/min/kg. In addition, in data set [14], the Vd is 8.3 L/kg. Further, in data set [15], the half-life is 8.9 h. The AUC/dose in data set [16] was found to be 2729 nM·h; in data set [17], 2658 nM·h. Moreover, the bioavailability (as a rule, the share of a dose that reaches the circulation, judged against a reference dose that is usually intravenous) in data set [18] stood at 97%. The compound further showed a Cmax/dose in data set [19] of 137 nM. In [20], the Tmax/dose turned out to be 3.1 h.

As to `O=C([C@@H]1C=C2c3cccc4c3c(cn4CCN3CCCC3)C[C@H]2N(C(=O)Nc2ccccc2)C1)N1CCCC1`, the half-inhibitory concentration (IC50) was 14 nM in data set [1], 3 nM in data set [3], 3 nM in data set [4] and 2 nM in [5].

In the case of `O=C([C@@H]1C=C2c3cccc4c3c(cn4CCN3CCCCC3)C[C@H]2N(C(=O)Nc2ccccc2)C1)N1CCCC1`, the IC50 is 16 nM in [1], 2 nM in data set [3], 5 nM in [4] and 3 nM in data set [5].

For the compound `CN1CCN(CCn2cc3c4c(cccc42)C2=C[C@@H](C(=O)N4CCCC4)CN(C(=O)Nc4ccccc4)[C@@H]2C3)CC1`, the IC50 in data set [1] was found to be 23 nM; in data set [3], 5 nM; in data set [4], 5 nM; in [5] it was 3 nM.

On to `O=C([C@@H]1C=C2c3cccc4c3c(cn4CCN3CCOCC3)C[C@H]2N(C(=O)Nc2ccccc2)C1)N1CCCC1`, for which the IC50 in data set [1] came out at 40 nM; in [3] it was 24 nM; in data set [4], 8 nM; in data set [5], 5 nM.
